Screening results as filed in PubChem.
Most compounds without a hit are left out; they make up all but 1.3% or so of the library.
Wee1 degr inh = blocks degradation of human Wee1 kinase. P30291. HeLa Luc-Wee1K328M stability, luciferase luminescence; 100% = proteasome inhibitor MG132 effect. reporter increase, % at 5 µM. 220,000 compounds, 1.2% hits. AID 1321;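 active = activation above the mean of all tested compounds plus 3 SD, set per screening run, cut at about 8.8% in these data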;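 note: cells exposed to compound for 20 h before luminescence read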
Target sequence (P30291 whole entry K328M): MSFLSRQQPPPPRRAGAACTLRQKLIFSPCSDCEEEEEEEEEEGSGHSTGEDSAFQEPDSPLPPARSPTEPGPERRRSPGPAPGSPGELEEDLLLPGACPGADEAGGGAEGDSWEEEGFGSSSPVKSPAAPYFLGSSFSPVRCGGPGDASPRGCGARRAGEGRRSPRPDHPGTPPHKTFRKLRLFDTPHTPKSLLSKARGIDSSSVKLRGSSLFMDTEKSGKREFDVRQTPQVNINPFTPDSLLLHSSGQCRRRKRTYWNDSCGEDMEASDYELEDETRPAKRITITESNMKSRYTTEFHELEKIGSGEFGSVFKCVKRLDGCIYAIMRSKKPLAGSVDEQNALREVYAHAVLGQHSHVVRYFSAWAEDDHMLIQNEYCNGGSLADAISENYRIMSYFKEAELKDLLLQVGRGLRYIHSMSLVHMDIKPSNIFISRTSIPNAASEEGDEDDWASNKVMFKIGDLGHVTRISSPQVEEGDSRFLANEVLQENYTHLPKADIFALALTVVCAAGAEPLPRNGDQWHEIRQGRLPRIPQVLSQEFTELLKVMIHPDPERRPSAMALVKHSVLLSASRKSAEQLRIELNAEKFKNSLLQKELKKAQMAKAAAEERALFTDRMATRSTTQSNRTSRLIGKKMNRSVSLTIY
Pf gametocyte = P. falciparum stage V gametocyte viability inhibition | 150,000 compounds, 0.065% hits | AID 743093 | P. falciparum stage V gametocytes, ATP luminescence, 24 h | inhibition, % at 10.9 µM;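 active = inhibition above the mean plus 3 SD of compounds within the control limits, set per campaign, cut at about 38% in these data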
Mdm2 ligase inh = Mdm2 E3 ligase (human) inhibition; Q00987; cell-based MDM2 ubiquitination luciferase reporter, 2 h; 0 = plate control, 100 = twice control, blank-subtracted; signal enhancement, % at 5 µM; 210,000 compounds, 0.11% hits;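 active = signal enhancement of 30% or more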;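 note: luminescence tracks abundance of the self-degrading MDM2-luciferase fusion protein; higher signal means inhibition of MDM2 E3 ligase activity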
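Timing – 2 h compound exposure at 37 °C · Assay system – mammalian cells stably expressing self-ubiquitinating, self-degrading MDM2 E3–luciferase fusion · Amount – 2000 cells seeded into each well · Measure – % luminescence enhancement versus blank-corrected plate control mean · Measured by – SteadyLite luminescence, 15 min reagent step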
Hsp70 act = Hsp70 transcriptional activation, primary screen; 200,000 compounds, 0.04% hits; AID 1203; HeLa Hsp70 promoter luciferase reporter, luminescence; scaled: vehicle 0, proteasome-inhibitor control 100%; activation, % at 10 µM;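 active = activation above the mean across all tested compounds plus 3 SD, cutoff set per campaign, cut at about 5.5% in these data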
Each line names hits and unclear results; the compound was inactive in the other large screens.

CN(C)c1oc(-c2cccs2)nc1C#N	none
N=C(N)SCc1cn2ccccc2n1	Wee1 degr inh 8.8
COc1cc2c(cc1OC)CN(C(=O)c1cccc([N+](=O)[O-])c1)CC2	Wee1 degr inh 10 (no result: Hsp70 act)
O=C(CSc1nnc(-c2ccc(F)cc2)o1)NC1CCCCC1	Wee1 degr inh 10, Pf gametocyte 43
CCCOc1ccc(/C(O)=C2/C(=O)C(=O)N(CCCn3ccnc3)C2c2ccc(C)o2)cc1 (centres undefined)	Wee1 degr inh 9.7 (no result: Hsp70 act)
Oc1ccc(-c2nc3ccc4ccccc4c3c3c2CCC3)cc1O	Wee1 degr inh 9.5
O=c1[nH]c(=S)[nH]cc1Oc1ccc(Cl)cc1Cl	Wee1 degr inh 9.0 (no result: Pf gametocyte, Mdm2 ligase inh, Hsp70 act)
Cn1c(=O)[nH]c(=O)c2c1nc(Br)n2CCCc1ccccc1	Mdm2 ligase inh 30 (no result: Pf gametocyte)
N#Cc1ccc(OCC(=O)N[C@@H](Cc2ccccc2)c2nc3ccccc3[nH]2)cc1	none (no result: Wee1 degr inh, Mdm2 ligase inh, Hsp70 act)
COc1ccc2nc3oc(C(=O)Nc4ccc(OC)c(OC)c4)cc3cc2c1	Wee1 degr inh 8.9 (no result: Pf gametocyte)
CC(C)N(CCO)C(=O)C(c1ccccc1)c1ccccc1	Wee1 degr inh 10.8 (no result: Pf gametocyte)
CCC1Sc2ccccc2N(CC(=O)NC2CCCCC2)C1=O (centres undefined)	Wee1 degr inh 9.3
N/C(=N\OC(=O)c1ccccc1Cl)c1ccccc1	none (no result: Pf gametocyte)
CCOC(=O)CC1C(=O)NCCN1C(=O)c1sc2ccccc2c1Cl (centres undefined)	none
Nc1nn(-c2ccccc2)c(N)c1N=Nc1ccc2c(c1)OCO2	Wee1 degr inh 9.8
COc1cc2c(cc1OC)CN(C(=O)c1ccco1)CC2	Mdm2 ligase inh 35
CCOc1cc(O)c(-c2[nH]ncc2-c2nc(C)cs2)cc1CC	none (no result: Hsp70 act)
Cc1cc(C)nc(SC2=CS(=O)(=O)c3ccccc32)n1	none (no result: Pf gametocyte)
O=S(=O)(c1ccc(Oc2ccccc2)cc1)N1CCOCC1	none (no result: Pf gametocyte)
O=C(CN1CCN(c2ccc(F)cc2)CC1)NCc1cccs1	Wee1 degr inh 9.0
COc1ccc2c(=O)c(-c3ccc(OC)c(OC)c3)coc2c1	none (no result: Pf gametocyte)
CCNCc1cc(Cl)cc(OC)c1OC(C)C	Wee1 degr inh 9.2
O=C(O)CSCC(=O)NCc1cccc(C(F)(F)F)c1	none
CC1CCN(CCNC(=O)c2ccc(NC(=O)C3CCCO3)cc2)CC1 (centres undefined)	Wee1 degr inh 9.3 (no result: Pf gametocyte)
CCOc1ccccc1N(CC(=O)NCCSc1ccccc1)S(C)(=O)=O	Wee1 degr inh 9.1 (no result: Pf gametocyte)
COc1cc(CN(C)Cc2ccccc2)cc(OC)c1O	none (no result: Pf gametocyte)
CCOCCCNC(=O)C1CCN(S(=O)(=O)CC)CC1	Wee1 degr inh 15 (no result: Pf gametocyte)
O=C(O)/C=C/c1ccc2noc(-c3ccccc3)c2c1	Wee1 degr inh 26 (no result: Mdm2 ligase inh)
O=C(CN1C(=O)NC2(CCCCC2)C1=O)N1CCN(S(=O)(=O)c2ccccc2)CC1	none
C[C@H](CCC(=O)O)[C@H]1CC[C@H]2[C@@H]3[C@@H](O)C[C@@H]4C[C@H](O)CC[C@]4(C)[C@H]3CC[C@]12C	Wee1 degr inh 9.8 (no result: Pf gametocyte)
Oc1cc2ccccc2cc1-c1n[nH]c(=S)o1	Wee1 degr inh 8.9 (no result: Pf gametocyte)
COC(=O)Cn1c(C)nc2ccccc21	none
Cc1nc(NC(=O)CSc2nnc(Cn3nnc4ccccc43)n2C)sc1C	none
Cc1cc(-c2nn(-c3ccccc3F)cc2CNCCc2cnc[nH]2)c(C)s1	none
O=C(NCC1CCCO1)Nc1cccc(Cl)c1 (centres undefined)	none
COc1ccc(-c2cc(C(F)(F)F)nc(SCC(=O)NCc3cnn(C)c3C)n2)cc1OC	Mdm2 ligase inh 35
C=CCNC(=O)CC1C(=O)NCCN1Cc1ccc(-c2ccccc2)cc1 (centres undefined)	Wee1 degr inh 11
CN(C)c1ccc(/C=C(\C#N)c2ccccc2)cc1	Wee1 degr inh 16 (no result: Pf gametocyte, Hsp70 act)
CCOC(=O)C1CCCN(Cc2ccc(OC)c(OCc3ccccc3)c2)C1 (centres undefined)	none (no result: Wee1 degr inh, Mdm2 ligase inh, Hsp70 act)
CC1CCC2(CC1)NC(=O)N(CC(=O)N1CCN(S(=O)(=O)c3ccccc3)CC1)C2=O (centres undefined)	Wee1 degr inh 9.7
O=C(Cn1cc(SCc2cccc(Cl)c2)c2ccccc21)N1CCOCC1	Wee1 degr inh 11 (no result: Pf gametocyte)
CC(C)COc1ccc(C(=O)Nc2ccc([N+](=O)[O-])cc2)cc1	none (no result: Pf gametocyte)
COc1cccc2c1C(=O)c1c(O)c3c(c(O)c1C2=O)C[C@@](O)(C(C)=O)C[C@@H]3O[C@H]1C[C@H](N)[C@H](O)[C@H](C)O1	Hsp70 act 12.2 (no result: Pf gametocyte, Mdm2 ligase inh)
Brc1csc(/C=N/Nc2nc3ccccc3s2)c1	Wee1 degr inh 8.9
O=C(O)c1cc2c(ccc3ccccc32)oc1=O	none
CC(C)(C)C1N=C(c2ccc3ccccc3c2)OC1=O (centres undefined)	none (no result: Wee1 degr inh, Mdm2 ligase inh, Hsp70 act)
COC(=O)[C@H]1[C@@H](C)N(Cc2ccccc2)C(=O)N[C@H]1c1cccc(C(F)(F)F)c1	none (no result: Wee1 degr inh, Mdm2 ligase inh, Hsp70 act)
CCC(C)Sc1nc2c(c(=O)[nH]c(=O)n2C)n1CC(O)COc1ccccc1C (centres undefined)	Pf gametocyte 39
COc1ccccc1N(CC(=O)NCCSc1ccccc1)S(C)(=O)=O	none (no result: Pf gametocyte, Mdm2 ligase inh)
C=CCn1c(SCC(=O)c2ccc(O)c(O)c2)nnc1-c1cccc(OC)c1	none (no result: Wee1 degr inh, Mdm2 ligase inh, Hsp70 act)
CCSc1nc(O)cc(=O)[nH]1	Wee1 degr inh 10.6 (no result: Pf gametocyte, Mdm2 ligase inh, Hsp70 act)
CC1CCN(C(=O)c2nc[nH]c2C(=O)N2CCC(C)CC2)CC1	none (no result: Wee1 degr inh, Mdm2 ligase inh, Hsp70 act)
COCc1cc(S(=O)c2ccc(Cl)cc2)nc(C)n1 (centres undefined)	none
O=C(NCc1nc(-c2ccccc2)no1)c1cccs1	none
COCCCNc1nc2c(-c3cccc(C)c3)nnn2c2ccccc12	Wee1 degr inh 49 (no result: Pf gametocyte)
Cc1cccnc1NC(=S)Nc1ccc(Br)cc1Cl	none
Cc1nnc(NC(=O)c2nn(CC(C)C)c(=O)c3ccccc23)s1	Wee1 degr inh 10
O=C(CCN1C(=O)c2ccc([N+](=O)[O-])cc2C1=O)Nc1ccc(O)cc1C(=O)O	none
CCCC(=O)N=c1sc2c(OC)ccc(OC)c2n1C	none (no result: Hsp70 act)
COc1ccc(Cc2nc(-c3ccc(Cl)cc3)no2)cc1	none
CCOC(=O)N1CCN(CCC(=O)Nc2cccc(C)c2)CC1	none (no result: Wee1 degr inh, Mdm2 ligase inh, Hsp70 act)
Cn1c(NC(=O)/C=C/c2ccccc2)cc(=O)n(C)c1=O	Wee1 degr inh 8.9
COCCNC(=O)C(C)N(c1ccc(OC)cc1)S(C)(=O)=O (centres undefined)	Wee1 degr inh 10 (no result: Pf gametocyte)
Cc1cccc(/C(N)=N/OC(=O)COc2ccccc2Cl)c1	Wee1 degr inh 12
Clc1ccc(OCc2cn3cccnc3n2)c2ncccc12	Wee1 degr inh 10.6
N#Cc1ncccc1CCc1cccc(Cl)c1	none (no result: Wee1 degr inh, Mdm2 ligase inh, Hsp70 act)
COC(=O)c1ccccc1S(=O)(=O)C(C)(C)C	none (no result: Pf gametocyte)
Fc1ccccc1NC(=S)NCc1ccc2c(c1)OCO2	none (no result: Pf gametocyte)
Cc1ccc(C(=O)n2nc(-c3ccccc3)nc2NCc2ccco2)cc1	none (no result: Pf gametocyte)
